Hits are enriched below; roughly 2.6% of the tested compounds scored in any of these assays.
NPY-Y2 antag: NPY-Y2 (human) receptor antagonism; 0.99% of 140,000 active; NPY-Y2 expressing cells, antagonist mode; AID 793; inhibition, % at 2.7 µM; in the data active = inhibition above about 17%;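 also: 0% = vehicle with agonist challenge and 100% = reference antagonist with challenge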
Target sequence (P49146 whole entry, looked up): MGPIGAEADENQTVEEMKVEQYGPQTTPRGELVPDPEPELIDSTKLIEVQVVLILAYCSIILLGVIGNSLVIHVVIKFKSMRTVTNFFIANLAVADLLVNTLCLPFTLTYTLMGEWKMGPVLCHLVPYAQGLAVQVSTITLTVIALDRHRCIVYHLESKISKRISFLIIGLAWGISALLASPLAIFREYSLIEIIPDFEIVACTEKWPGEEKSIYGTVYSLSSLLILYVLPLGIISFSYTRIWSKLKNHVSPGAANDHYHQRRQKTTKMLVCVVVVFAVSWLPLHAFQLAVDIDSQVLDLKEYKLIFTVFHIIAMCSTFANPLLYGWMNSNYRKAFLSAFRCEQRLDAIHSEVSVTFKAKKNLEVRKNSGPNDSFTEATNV
MT stabilizer: microtubule stabilizers in HeLa cells | HeLa tubulin immunostaining HCS, 24 h; share of cells brighter than vehicle mean+2SD | % tubulin-high responders, % at 10 µM | 0.83% of 200,000 active | AID 2205;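 active = plate Z-score above 3 for both tubulin-high and condensed-nucleus cell shares, with cell loss under 80%, at 10 µM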;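 also: anti alpha tubulin signal scored within the nucleus-defined area of each cell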
NPY2 pot ag: potentiates or activates human NPY-Y2 receptor | 0.45% of 220,000 active | activation, % at 3.6 µM | AID 1359 | cells expressing NPY-Y2, potentiator/agonist read-out | P49146; in the data active = activation above about 27%;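 also: cells stimulated with NPY near EC25 plus isoproterenol at EC100; 0% = vehicle plus submaximal agonist and 100% = vehicle plus saturating agonist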
NPY-Y1 PAM-ag: potentiators or agonists of human neuropeptide Y receptor Y1 | P25929 | NPY-Y1 expressing cells, potentiator/agonist activation | activation, % at 3.6 µM | 0.37% of 220,000 active; in the data active = activation above about 33%, passing the limit was not always enough;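 also: cells stimulated with NPY at EC10 then isoproterenol at EC100; 0% = low agonist plus stimulus and 100% = saturating agonist plus stimulus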
Target sequence (P25929 whole entry, looked up): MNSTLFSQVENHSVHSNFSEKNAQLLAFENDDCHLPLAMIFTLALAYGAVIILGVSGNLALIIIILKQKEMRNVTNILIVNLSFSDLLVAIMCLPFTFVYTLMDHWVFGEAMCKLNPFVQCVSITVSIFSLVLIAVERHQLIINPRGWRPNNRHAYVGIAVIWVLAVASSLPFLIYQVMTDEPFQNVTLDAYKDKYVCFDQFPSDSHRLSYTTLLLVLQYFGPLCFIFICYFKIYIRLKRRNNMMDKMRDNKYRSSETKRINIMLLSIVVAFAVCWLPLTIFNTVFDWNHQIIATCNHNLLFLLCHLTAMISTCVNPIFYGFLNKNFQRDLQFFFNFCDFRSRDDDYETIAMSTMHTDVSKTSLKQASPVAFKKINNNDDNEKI
b-catenin transl: beta-catenin nuclear translocation modulation; HeLa beta-catenin nuclear translocation, immunofluorescence imaging; nuclear translocation activity, % at 5 µM; AID 1665; 0.3% of 190,000 active;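 active = nuclear translocation activity above 50% at 5 µM, with a well cell count of 50 or more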;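 also: per-cell ratio of nuclear to cytoplasmic median beta-catenin stain intensity; plate controls were DMSO negative control for no effect and GSK-3 inhibitor IX positive control for full effect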
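Read-out: Nuclear/cytoplasmic beta-catenin signal ratio, % activation | Assay system: Human HeLa cell line | Times: 24 h compound exposure at 37°C, 5% CO2 | Signal: Fluorescence imaging of beta-catenin antibody stain plus DAPI | Dosing: 5 µM primary, 0.02–20 µM confirmation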
NPY Y1 blocker: blocks the human neuropeptide Y Y1 receptor. P25929. HEK293-CNG Y1 cells, membrane potential fluorescence; NPY at EC95, then isoproterenol. inhibition, % at 3.6 µM. 1% of 200,000 active. AID 1040;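 active = inhibition above the campaign mean inhibition of all tested compounds plus 3 SD, cut at about 20% in these data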;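 also: 0% = DMSO wells given NPY plus isoproterenol and 100% = isoproterenol alone without NPY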
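Test system – HEK293 Y1/CNG channel cell line · Also added – NPY agonist 25 nM, then isoproterenol 1 µM plus Ro 20-1724 25 µM · Compound dosing – one concentration, 3.6 µM, in 0.4% DMSO · Schedule – compound incubation 1 h at room temperature, readout 45 min post-stimulation · Technique – fluorescence, membrane potential probe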
NPY-Y2 confirm: human NPY-Y2 potentiation or agonism, confirmation; shares compounds with NPY2 pot ag; cell-based NPY-Y2 potentiator/agonist assay; activation, % at 3.6 µM; 20% of 450 active; AID 1539; in the data active = activation above about 33%
NPY-Y1 potentiator: NPY-Y1 potentiation or agonism as NPY-Y2 counter-screen. shares compounds with NPY2 pot ag. Y1 HEK293-CNG cells, membrane potential fluorescence. activation, % at 3.6 µM. 20% of 450 active. AID 1651; in the data active = activation above about 45%;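 also: cells stimulated with submaximal NPY then isoproterenol with phosphodiesterase inhibitor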
NPY-Y1 agonist 2: activates human NPY-Y1, counter-screen for NPY-Y2 potentiators | shares compounds with NPY2 pot ag | HEK293 Y1-CNGC, membrane potential fluorescence, agonism | activation, % at 3.6 µM | 37% of 450 active;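 active = activation above the mean of DMSO-only control wells plus 3 SD, cut at about 18% in these data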;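 also: cells stimulated with 1 µM isoproterenol plus the PDE inhibitor Ro 20-1724; 0% = isoproterenol with DMSO and no NPY and 100% = 40 nM NPY; Y1 agonists lower the membrane potential dye signal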
CNGC inh: blocks CNG channel activity, counter-screen for NPY-Y2 potentiators | shares compounds with NPY2 pot ag | HEK293-CNG parental, isoproterenol cAMP, membrane potential fluorescence | inhibition, % at 3.6 µM | 32% of 450 active;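 active = inhibition above the control-well mean plus 3 SD of those wells, cut at about 22% in these data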;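 also: 0% = DMSO with isoproterenol and 100% = DMSO without isoproterenol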
Y2 agonist ctr: activates human NPY-Y2 receptor in potentiator counter-screen; 56% of 450 active; activation, % at 3.6 µM; AID 1710; HEK293 Y2/CNGC cells, membrane potential fluorescence, agonist mode; shares compounds with NPY2 pot ag;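 active = activation above the mean of solvent-only control wells plus 3 SD, cut at about 10% in these data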;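 also: cells stimulated by isoproterenol with no NPY added so direct agonism is tested; 0% = DMSO with isoproterenol alone and 100% = NPY at EC100 plus isoproterenol; agonism lowers probe fluorescence through less cAMP and CNG channel opening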
* hit, by the source's call; · = no result given.

SMILES	NPY-Y2 antag	MT stabilizer	NPY2 pot ag	NPY-Y1 PAM-ag	b-catenin transl	NPY Y1 blocker	NPY-Y2 confirm	NPY-Y1 potentiator	NPY-Y1 agonist 2	CNGC inh	Y2 agonist ctr
Cc1nn(Cc2ccccc2)c(Cl)c1C(=O)OCc1nnc(-c2ccccc2)o1	13	2	-12	-15	2	12	·	·	·	·	·
C/C=C(/C)C(=O)OC(C)(C)[C@@H]1Cc2c(ccc3ccc(=O)oc23)O1	3	2	15	-8	-2	4	·	·	·	·	·
COC(=O)CNC(=O)COC(=O)Cc1ccc(Cl)cc1	·	3	4	7	-2	0	·	·	·	·	·
COc1ccc(CCNc2ccc(N3C(=O)CC(C)C3=O)cc2[N+](=O)[O-])cc1OC (centres undefined)	·	3	37*	-6	1	7	0	-36	-37	-17	-1
O=C(O)C1CC1C(=O)Nc1cc(F)ccc1F (centres undefined)	·	1	28*	7	2	-1	-5	0	-1	0	-3
O=S(=O)(Nc1nc(-c2sccc2Cl)cs1)c1cc(Cl)ccc1Cl	7	1	-23	-32	·	7	·	·	·	·	·
Cc1cccc(-c2nnc3sc(-c4ccccc4)nn23)c1	1	4	7	7	-5	-3	·	·	·	·	·
COc1ccccc1-c1ccc(SCC(=O)NCCc2ccccc2)nn1	·	2	-1	-12	0	1	·	·	·	·	·
CCN1C(=O)/C(=C2/C=Cc3ccccc3N2CC)SC1=S	·	9	33*	35	·	-6	39*	48*	43*	36*	48*
CCCc1cc(-c2[nH]ncc2-c2ccc(C(=O)OCC)o2)c(O)cc1O	-2	3	41*	26	-1	-1	20	19	10	13	22*
c1ccc(SCc2cc(-c3ccccc3)no2)cc1	·	2	-8	-18	-4	-4	·	·	·	·	·
Cc1ccc2nc(NC(=O)CN(C)S(=O)(=O)c3ccc(Br)s3)sc2c1	2	23	6	-6	2	-2	·	·	·	·	·
CC(Oc1cc(Cl)ccc1Cl)C(=O)N/N=C\c1ccnn1C (centres undefined)	2	3	27*	-1	·	-3	-3	-5	-2	-4	6
Cc1ccc(-c2csc3ncnc(SCC(=O)Nc4nnc(C)s4)c23)cc1	5	1	-12	-17	-2	2	·	·	·	·	·
Cc1ccc(NC(=S)N2CCN(c3ncccn3)CC2)c(C)c1	2	2	-6	-17	2	-2	·	·	·	·	·
Cc1ccc(Nc2nc(N/N=C/c3c[nH]c4ccccc34)nc(N3CCOCC3)n2)cc1	-3	7	27*	31	16	-6	41*	59*	33*	42*	44*
O=[N+]([O-])c1cccc2c(N3CCOCC3)ccnc12	·	4	40*	4	-4	0	2	6	5	4	13*
Cc1sc2nc(SCc3ccc(C(=O)O)cc3)n(Cc3ccco3)c(=O)c2c1C	·	·	56*	27	-1	·	24	29	32*	17	22*
O=C(CS(=O)(=O)c1ccccc1)N1CCc2ccccc21	·	2	34*	28	-4	1	-5	-4	-4	1	3
Cc1ccc2sc(N(CCCN(C)C)C(=O)c3ccc(Br)s3)nc2c1C	·	4	52*	29	0	17	69*	78*	84*	62*	65*
CCOC(=O)C1=C(COC(=O)C2(C)CC2(Cl)Cl)NC(=O)NC1c1ccccc1 (centres undefined)	·	5	11	-3	0	3	·	·	·	·	·
COC(=O)COc1ccc(S(=O)(=O)N2CCN(c3ccccc3F)CC2)cc1	1	5	36*	21	-5	-6	35*	42	34*	25*	26*
COCc1cc(=O)[nH]c(/N=C(\N)Nc2cccc(Cl)c2)n1	·	5	-6	9	0	-2	·	·	·	·	·
CCCn1nnc(NC(=O)C(C)Oc2ccc(Cl)cc2Cl)n1 (centres undefined)	1	2	-26	9	·	4	·	·	·	·	·
COc1ccccc1OCCNC(=O)Cc1ccc(Cl)c(Cl)c1	·	2	1	18	1	5	·	·	·	·	·
SMILES	NPY-Y2 antag	MT stabilizer	NPY2 pot ag	NPY-Y1 PAM-ag	b-catenin transl	NPY Y1 blocker	NPY-Y2 confirm	NPY-Y1 potentiator	NPY-Y1 agonist 2	CNGC inh	Y2 agonist ctr
Cc1ccc(OCCN2C(=O)CSC2=O)cc1	4	2	0	-19	0	0	·	·	·	·	·
O=C(CN1CCN(S(=O)(=O)c2cc(Cl)ccc2Cl)CC1)Nc1ccc2c(c1)OCCO2	3	8	-1	-11	0	10	·	·	·	·	·
Oc1c(C2=NCCNC(C(F)(F)F)=C2)ccc2ccccc12	·	5	31*	35	0	-12	36*	50*	38*	32*	42*
N#Cc1nc(COc2cccc(Cl)c2)oc1N1CCCC1	12	2	-5	-28	-6	14	·	·	·	·	·
CC(NC(=O)Cn1c(=O)[nH]c2ccsc2c1=O)C12CC3CC(CC(C3)C1)C2 (centres undefined)	3	3	16	26	·	-1	·	·	·	·	·
CC1CCC(C(C)C)C(OC(=O)C[n+]2cc(-c3ccc(Cl)cc3)n3c2CCC3)C1 (centres undefined)	·	·	-11	-30	-2	·	·	·	·	·	·
O=C(COC(=O)CCC(=O)c1cccs1)Nc1cccc(S(=O)(=O)N2CCOCC2)c1	2	5	-15	4	-1	2	·	·	·	·	·
COc1ccc(/C=c2/sc3n(c2=O)C(c2ccccc2OC)C2=C(N=3)c3ccccc3CC2)cc1O (centres undefined)	1	33*	36*	21	1	-9	12	25	18*	16	9
O=C(NCc1ccccc1Cl)NCc1ccccc1Cl	·	·	99*	12	0	·	-6	-7	-17	-4	5
CC(C)Cn1c(N)c(C(=O)COC(=O)CC23CC4CC(CC(C4)C2)C3)c(=O)n(C)c1=O	2	2	38*	21	·	-3	4	-10	-26	-1	2
COC(=O)COc1ccc(S(=O)(=O)N2CCN(c3ccccc3)CC2)cc1	·	4	30*	28	1	-9	15	16	-4	-4	-1
CCOC(=O)Cn1c(=O)oc2cc(S(=O)(=O)Nc3ccc(F)cc3)ccc21	-1	1	36*	31	13	-11	16	20	22*	33*	12*
COC(=O)c1ccc(OCC2c3cc(OC)c(OC)cc3CCN2C(C)=O)cc1 (centres undefined)	·	4	1	-11	0	2	·	·	·	·	·
